KCNQ1 act: potentiators or activators of human KCNQ1 potassium channel. CHO-K1 KCNQ1, thallium flux FluxOR fluorescence; hits give high values. B-score at 10 µM. 0.35% of 310,000 active. AID 2648;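 active means fluorescence ratio B-score, a plate-corrected score, at least three library SD, with initial intensity B-score within 5 SD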
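Assay system: CHO-K1 cells stably expressing KCNQ1. Medium: assay buffer for compound exposure, DMSO matched across wells. Timing: 37 °C overnight plating, 90-min dark dye load, 20-min compound pretreatment. Signal: kinetic FluxOR fluorescence, 10 s baseline plus 110 s post-stimulus.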
hERG rescue: hERG (human) protection from proarrhythmic block; Q12809; CHO-hERG, FluxOR thallium flux, dofetilide IC70 present; activation (rescue from dofetilide block), less the hit threshold, % at 10 µM; 0.51% of 310,000 active; AID 1511;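 active means activation above the mean of controls blocked by dofetilide plus 5 SD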;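 further: thallium influx through hERG after potassium depolarization seen as dye fluorescence rise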
KCNK3 inh: human KCNK3 channel inhibition, primary screen; O14649; CHO-KCNK3 thallium flux, FluxOR fluorescence; hits give low values; B-score at 10 µM; 0.84% of 340,000 active; AID 602410;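 active means B-score under library mean minus 4 SD, starting fluorescence ratio at most library mean plus 5 SD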;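 further: more negative B-score means stronger inhibition of thallium flux through KCNK3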
KCNK9 block: human KCNK9 channel inhibition. Q9NPC2. HEK293 KCNK9, FluxOR thallium flux fluorescence; hits give low values. B-score at 10 µM. 1.2% of 310,000 active;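 active means ratio B-score over 3 SD below the library mean, with starting fluorescence within 5 SD of its mean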;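 further: negative B-score means less thallium flux so channel inhibition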
Target sequence (Q9NPC2 whole entry, looked up): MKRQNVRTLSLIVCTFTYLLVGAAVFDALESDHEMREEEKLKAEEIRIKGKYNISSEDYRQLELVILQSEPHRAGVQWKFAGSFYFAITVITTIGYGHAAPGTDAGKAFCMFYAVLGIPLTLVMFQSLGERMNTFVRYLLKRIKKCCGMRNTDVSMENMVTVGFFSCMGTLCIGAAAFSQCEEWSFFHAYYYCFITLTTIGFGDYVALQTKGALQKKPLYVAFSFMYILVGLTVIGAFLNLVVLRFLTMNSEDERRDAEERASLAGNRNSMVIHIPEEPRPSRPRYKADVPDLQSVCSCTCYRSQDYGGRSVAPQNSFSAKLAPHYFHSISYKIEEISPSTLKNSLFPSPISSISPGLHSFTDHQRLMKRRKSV
Cl transport mod: modulates chloride dependent transport by human KCC2; Q9H2X9; KCC2 cells, thallium flux FluoZin-2 fluorescence; B-score of Tl+ flux slope (higher = more flux/activation; lower = inhibition) at 10 µM; 2.2% of 190,000 active;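 active means thallium flux slope and its plate-corrected score both differing from the plate sample mean at a set confidence after two filtering rounds, in either direction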;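 further: slope of fluorescence scaled to starting intensity during 10 to 20 s after thallium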
KCNQ1 inh: human KCNQ1 channel inhibition; 1.3% of 310,000 active; P51787; B-score at 10 µM; CHO-K1 KCNQ1, FluxOR thallium flux fluorescence; hits give high values; AID 2642;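 active means compounds whose thallium flux B-score, printed positive for inhibition, exceeds three library SD while starting fluorescence stays within three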;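 further: channel opened by potassium depolarization with thallium stimulus after 20 min compound exposure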
A number is an active result; i = inactive; nt = no result given. Compounds with a hit are over-represented: about 4.1% of the library has one in this group of screens.

SMILES | KCNQ1 act | hERG rescue | KCNK3 inh | KCNK9 block | Cl transport mod | KCNQ1 inh
CSc1ccc(C(=O)C2CCCN(C(=O)c3csc(C(C)=O)c3)C2)cc1 (stereo not given) | i | i | i | i | i | i
CCC1C(=O)CC(c2ccccc2)NC1c1ccccc1 (stereo not given) | i | i | i | -6.57 | i | i
O=C(NC(=S)N1CCN(Cc2ccc3c(c2)OCO3)CC1)c1ccc(Cl)cc1 | 11 | 24 | i | i | 75 | i
Clc1ccc(SCc2cc(Cl)nc(-c3ccccc3)n2)cc1 | i | i | i | -6.7 | i | i
CCC(C(=O)NC(C)(C)C)N(Cc1ccccc1Cl)C(=O)c1snc(C(N)=O)c1N (stereo not given) | i | i | i | i | nt | i
Cc1cc(Br)ccc1NC(=O)CNC(=O)Cn1ncc(Cl)c(Cl)c1=O | i | 4.7 | i | i | i | i
O=C(CN1C(=O)CSc2ccc(S(=O)(=O)N3CCCCC3)cc21)NCc1ccccc1 | i | i | i | i | nt | i
S=C(Nc1cccc(Cl)c1)Nc1ccccc1Oc1ccccc1 | i | i | i | i | 5.43 | 8
C=COc1ccc(N2C(=O)c3ccccc3OC2C)cc1 (stereo not given) | i | i | i | i | nt | i
CCOC(=O)[C@H]1[C@H]2COc3cc(OC)ccc3[C@@H]2N2C(=O)CN(C)C(=O)[C@@]12C | nt | nt | i | nt | nt | nt
CC(C(=O)Nc1ccccc1C#N)N1C(=O)NC2(CCCCCC2)C1=O (stereo not given) | nt | nt | i | nt | nt | nt
CCNC(=S)NNC(=O)c1cc(-c2cccc(OC)c2)nc2ccccc12 | i | i | i | i | i | 6
Cc1ccc(OC[C@H](O)[C@H](C)NC(C)C)c2c1CCC2 | nt | nt | i | nt | nt | nt
Cc1ccc(-n2[nH]c(C)c(C=Nc3cc(C)ccn3)c2=O)cc1 | i | i | i | i | 4.24 | i
CN(/N=C/c1ccc(-c2ccc([N+](=O)[O-])cc2)o1)c1ccccc1 | i | i | i | i | nt | 8
COc1ccc(NC(=O)N2CCC(c3nc(-c4cccs4)no3)CC2)cc1 | i | i | i | i | i | i
O=C(O)c1n[nH]c2c1CC(C1CCCCC1)CC2 (stereo not given) | nt | nt | i | nt | nt | nt
CC(=O)c1cccc(NC(=O)CN2C(=O)NC(C)(c3ccc4c(c3)OCCCO4)C2=O)c1 (stereo not given) | nt | nt | i | nt | nt | nt
O=C1C=C(NCc2ccccc2)c2ccccc2C1=O | 12 | i | i | i | i | i
Cc1ccc(O)c(-c2cc(-c3ccccc3C)[nH]n2)c1 | i | i | i | -7.37 | i | i
Cc1nc(SCC(=O)O)c(C#N)c2c1CCCC2 | i | i | i | i | i | i
COc1ccc(CNc2oc(-c3cccc4ccccc34)nc2C#N)cc1 | i | i | i | -7.3 | i | i
O=C(COc1ccccc1F)N1N=C(c2cccs2)CC1c1ccco1 (stereo not given) | nt | nt | i | nt | nt | nt
Cc1ccc(C(=O)OCn2ncc(Cl)c(Cl)c2=O)cc1 | 10 | i | i | i | nt | i
O=[N+]([O-])c1ccc(O)c(-c2cc(C(F)(F)F)nc(-c3ccccc3)n2)c1 | i | i | i | i | nt | 7
SMILES | KCNQ1 act | hERG rescue | KCNK3 inh | KCNK9 block | Cl transport mod | KCNQ1 inh
O=C(c1cc(=O)[nH]c2ccccc12)N1CC=C(c2ccccc2)CC1 | i | i | i | i | nt | i
O=[N+]([O-])c1ccc2oc(C(O)c3cccc(Cl)c3)cc2c1 (stereo not given) | i | i | i | i | nt | 9
Clc1ccc2c(c1)Nc1ccccc1CC2 | i | i | i | i | nt | i
CC(C)CCNC(=O)C(c1ccc(O)cc1)N(C(=O)C1COc2ccccc2O1)c1cccc(O)c1 (stereo not given) | i | i | i | i | i | 7
Cc1c(Cl)c([N+](=O)[O-])nn1CC(=O)NCc1cccs1 | i | 4.8 | i | i | i | i
O=C(c1ccc(OCCN2CCCCC2)cc1)c1c(-c2ccc(O)cc2)sc2cc(O)ccc12 | i | i | i | i | nt | 9
COc1ccc(NC(=O)CN(C)C(=O)c2cc(-c3ccc(Cl)cc3)nc3ccccc23)cc1 | i | i | i | i | nt | 7
Cc1cccc(/C=N/NC(=O)c2cc(Br)ccc2O)n1 | 11 | i | i | i | nt | i
CC(C)c1c(C(=O)N/N=C/c2cccc3ccccc23)nnn1-c1nonc1N | i | i | i | i | nt | i
CCC1=C(c2ccc(C)cc2)S(=O)(=O)N=C1N1CCC(C(=O)NCCCN2CCCCC2C)CC1 (stereo not given) | i | i | i | i | nt | i
C/C(=N\N=C(c1ccccc1)c1ccccc1)c1ccco1 | i | i | i | i | i | 7
Cc1ncc(CN2CCCC(C(=O)Nc3ccc(-c4ccco4)cc3)C2)cn1 (stereo not given) | i | i | i | i | nt | i
N#CC1=C(N)SC(N)=C(C#N)C1Cc1ccccc1 | i | i | i | i | nt | 9
C=Cc1ccc(CN2CCCN(Cc3ccc(F)cc3)S2(=O)=O)cc1 | i | i | i | i | nt | i
C/C(=C\C(=O)c1ccccc1)NNC(=O)c1ccc(Cl)cc1 | i | 6.5 | i | i | nt | i
Cc1ccc2c(CN3CCCc4ccccc43)cc(=O)oc2c1C | i | i | i | i | nt | i
O=C(O)c1ccc(OCc2ccc(C(=O)O)o2)cc1 | i | i | i | i | nt | i
CCc1ccc(NS(=O)(=O)c2c(C(=O)N3CCOCC3)c(C)n(C)c2C)cc1 | i | i | i | i | nt | i
Cc1cccc(NC(=O)c2ccc(S(=O)(=O)N3CCC(C)CC3)cc2)n1 | i | i | i | i | nt | i
CCN(CC(=O)NCc1ccc(F)cc1)C(=O)c1cccc(S(=O)(=O)N(C)c2ccc(OC)cc2)c1 | nt | nt | i | nt | nt | nt
CCCOc1ccc(-c2nc(-c3ccc(N)cc3)cs2)cc1 | i | i | nt | i | i | i
Cc1nc2c(C(=O)NCCC(C)C)c[nH]n2c(=O)c1Cc1ccccc1F | i | i | i | i | i | 6
COc1ccc(C(=O)Nc2cccc(OC(=O)c3ccco3)c2)cc1 | i | i | i | i | nt | i
COc1ccc(CNC(=O)CN2C(=O)CCSc3ccc(S(=O)(=O)N4CCCC4)cc32)cc1 | i | i | i | i | nt | i
Cc1ccc(NC(=O)c2cccc3cccnc23)cc1 | i | i | i | -7.56 | nt | i
SMILES | KCNQ1 act | hERG rescue | KCNK3 inh | KCNK9 block | Cl transport mod | KCNQ1 inh
CCOC(=O)C1=C(C)N=c2s/c(=C\c3ccc(OCC(=O)O)cc3)c(=O)n2C1c1ccccc1OC (stereo not given) | i | i | i | i | nt | i
Cc1ccccc1CCNC(=O)c1ccc(Cl)c(S(=O)(=O)N2CC(C)OC(C)C2)c1 (stereo not given) | nt | nt | i | nt | nt | nt
CN1CCN(C(=O)c2cc3cc(F)ccc3[nH]2)CC1 | i | i | i | i | nt | i
COc1ccc(CNC(=O)CN(C(=O)c2snc(C(N)=O)c2N)c2ccc(OC)c(OC)c2)cc1 | i | i | i | i | nt | i
N#C/C(=C(/O)c1ccc2c(c1)OCO2)c1nc2cc(C(F)(F)F)ccc2s1 | i | i | i | i | nt | 11
COc1ccccc1OCC(=O)Nc1ccc(S(=O)(=O)Nc2onc(C)c2C)cc1 | i | i | i | i | nt | i
CC(CC(=O)Nc1ncc([N+](=O)[O-])s1)c1ccccc1 (stereo not given) | i | i | i | i | nt | 11

Screens from PubChem.
